# High-throughput results deposited in PubChem BioAssay by several laboratories.
# BaF3 parental: parental Ba/F3 viability inhibition as JAK2V617F counter-screen | CellTiter-Glo ATP luminescence | inhibition, % at 5.6 µM | hit rate 1.1% among 220,000 | AID 1486;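 active means inhibition above a per-campaign cutoff, the mean inhibition of all tested compounds plus 3 SD, cut at about 27% in these data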;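 further: 0% = DMSO wells and 100% = JAK Inhibitor I control wells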
# IEC-6 cytotox: kills IEC-6 intestinal cells in KLF5 counter-screen; IEC-6 cytotoxicity, luminescence viability; inhibition, % at 5 µM; hit rate 0.78% among 290,000; AID 1825; in the data active means inhibition above about 22%;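 further: 0% = plate median of test compound wells and 100% = cytotoxic reference compound wells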
# MT stabilize HCS: microtubule stabilizers in HeLa cells; HeLa tubulin immunostaining HCS, 24 h; share of cells brighter than vehicle mean+2SD; % tubulin-high responders, % at 10 µM; hit rate 0.83% among 200,000; AID 2205;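 active means plate Z-score above 3 for both tubulin-high and condensed-nucleus cell shares, with cell loss under 80%, at 10 µM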;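 further: anti alpha tubulin signal scored within the nucleus-defined area of each cell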
# Ba/F3 V617F tox: loss of viability in JAK2V617F-driven Ba/F3 cells | inhibition, % at 5.6 µM | AID 1446 | Ba/F3 EpoR-JAK2V617F viability, ATP luminescence | hit rate 1.1% among 220,000;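 active means inhibition above the campaign mean plus 3 SD over all tested compounds, cut at about 24% in these data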;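 further: cytokine-independent growth of Ba/F3 cells driven by EpoR plus mutant JAK2; 0% = DMSO-treated cells and 100% = JAK inhibitor I control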
# b-catenin transl: alters nuclear translocation of beta-catenin in HeLa cells. immunofluorescence imaging. nuclear translocation activity, % at 5 µM. hit rate 0.3% among 190,000;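 active means nuclear translocation activity above 50% at 5 µM, with a well cell count of 50 or more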;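 further: per-cell ratio of nuclear to cytoplasmic median beta-catenin stain intensity; plate controls were DMSO negative control for no effect and GSK-3 inhibitor IX positive control for full effect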
#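 System: Human HeLa cells, endogenous beta-catenin | Compound dosing: 5 µM primary, 0.02–20 µM confirmation | Timing: 24 h compound exposure at 37°C, 5% CO2 | Measured by: Fluorescence imaging of beta-catenin antibody stain plus DAPI | Read-out basis: % activation of per-cell nuclear versus cytoplasmic median beta-catenin signal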
# APP 5UTR inh: APP translation inhibition. SH-SY5Y APP 5'UTR-luciferase reporter, luminescence. inhibition, % at 2 µM. hit rate 0.82% among 190,000. AID 1285;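 active means inhibition above a set limit, derived from the sample mean plus 3 SD, cut at about 45% in these data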
# An asterisk follows results filed as active; . = no result given. This is a sample that favours compounds with a hit; in the whole collection about 2.2% have one here.
SMILES,BaF3 parental,IEC-6 cytotox,MT stabilize HCS,Ba/F3 V617F tox,b-catenin transl,APP 5UTR inh
CCOc1ccccc1C1CC(=O)NC2=C1C(=O)CCC2 (stereo not given),5,8,58*,-1,22,-4
O=C(Cn1ccc([N+](=O)[O-])n1)N1CCCCC1,43*,4,5,-2,-1,0
Cc1ccccc1-n1nnnc1Sc1nnnn1-c1ccccc1,0,4,1,4,0,5
O=C(c1ccccc1)c1nn(-c2ccc(Cl)cc2)c(=O)cc1C(F)(F)F,30*,2,3,19,.,-6
Fc1cccc(F)c1-n1c(CN2CCCCC2)csc1=S,1,4,16*,3,-2,21
S=c1[nH]cc(-c2ccccc2)n1-c1ccccc1,2,-13,2,-2,-2,9
CCn1c2ccccc2c2cc(NC(=O)c3cccc([N+](=O)[O-])c3C)ccc21,0,5,14*,-2,-2,-20
COc1ccc([N+](=O)[O-])cc1COc1cc(C)cc2oc(=O)cc(-c3ccccc3)c12,-1,-3,18*,-6,-5,16
CN(C)c1cc[n+](CC(=O)N2CCCc3ccccc32)cc1,63*,2,5,52*,2,2
COc1cc2c(cc1OC)C(c1cccs1)N(C(=O)c1ccc(S(=O)(=O)N(C)C)cc1)CC2 (stereo not given),-10,-1,.,-2,-1,.
CC(C)(C)Nc1nc2nonc2nc1NC(C)(C)C,33*,-2,1,35*,-8,.
COc1cc(NS(=O)(=O)c2ccc(C)cc2C)cc(OC)c1OC,32*,2,22*,15,7,7
O=C(O)Cc1c(C(=O)O)nnn1-c1ccc(Cl)cc1Cl,6,-4,4,3,-3,50*
COc1ccc(NC(=O)c2csc(C)c2)cc1OC,.,1,.,.,.,.
c1ccc(NC2=NCCN2CCC2CCCCC2)cc1,.,0,.,.,.,.
Cc1ccc(Nc2ncc(C(=O)NCCCN3CCN(C)CC3)c3ccccc23)cc1Cl,64*,13,4,65*,-1,10
O=C(N/N=C/c1ccc(Br)cc1)c1ccccc1-n1cccc1,8,1,47*,-1,12,-1
CN(C)S(=O)(=O)N(CC(=O)Nc1ccc(F)c(F)c1)c1ccccc1,0,-4,1,-8,-3,59*
OC1(c2ccccc2)CN(c2ccccc2)C2=[N+]1CCS2 (stereo not given),37*,5,3,35*,.,-16
Cc1cc(NC(=O)CSc2nnc(-c3ccccc3)c(-c3ccccc3)n2)no1,3,-4,22*,-2,2,63*
Cc1csc(CNC(=O)c2cc(COc3c(C)cccc3C)on2)n1,.,4,.,.,.,.
O=C(O)Cn1c(=O)c(F)cn(C2CCCO2)c1=O (stereo not given),.,-5,.,.,.,.
O=C(c1ccco1)N1CCN(Cc2ccccc2C(F)(F)F)CC1,4,14,2,0,.,-9
CCOc1cc2c(cc1OCC)C(c1ccc(OC)c(OC)c1)N(c1ccc(C(=O)O)cc1)C(=O)C2 (stereo not given),14,-1,5,6,-6,4
COC(=O)c1cccc(NC(=O)CC2C(=O)NCCN2C(=O)Nc2cc(C)cc(C)c2)c1 (stereo not given),.,-3,.,.,.,.
SMILES,BaF3 parental,IEC-6 cytotox,MT stabilize HCS,Ba/F3 V617F tox,b-catenin transl,APP 5UTR inh
O=C(N/N=C\c1ccc(Cl)s1)c1ccc(Cn2cccn2)o1,9,-2,2,1,0,13
Cc1ccc(Nc2cc(C(=O)NCCCN3CCOCC3)c3ccccc3n2)cc1C,.,7,.,.,.,.
O=C(N/N=C\c1c(O)ccc2ccccc12)c1ccc(Cn2cccn2)o1,7,7,3,10,.,63*
COc1cccc(/C=N/NC(=S)Nc2cccc(S(=O)(=O)N(C)C)c2)c1,1,10,.,4,-1,.
COc1cc(C(=O)NCCOc2cccc3cccnc23)cc(OC)c1OC,9,17,40*,3,41,-1
O=C(N/N=C/c1c[nH]c2ccc(Br)cc12)c1ccc2c(c1)OCO2,-2,7,44*,-4,73*,-19
N#CC1=C(N)Oc2cc3c(cc2C1c1ccc(Cl)cc1)OCO3 (stereo not given),3,0,6,-1,2,13
CCCOc1ccc(OCCSc2nnc(N)s2)cc1,40*,5,2,24*,3,5
CCCCOc1ccc(-c2nnn(CC(=O)NCc3ccco3)n2)cc1,-1,-3,39*,6,24,-7
COc1ccc2[nH]c3c(c2c1)CCNC3C1CC=C(C)CC1 (stereo not given),3,11,9.3*,0,51*,27
COC(=O)c1sc2ccccc2c1-n1cccc1C(=O)C(=O)Nc1ccccc1,0,-3,6,1,.,-18
CC(C)(CN1CCN(C(c2ccccc2)c2ccccc2)CC1)NS(=O)(=O)c1ccccc1,-2,0,.,-3,0,.
O=C(Nc1nc2ccccc2s1)C1CCN(S(=O)(=O)c2cc([N+](=O)[O-])ccc2Cl)CC1,43*,0,.,4,0,.
Clc1ccc(-c2nnc3sc(-c4ccc(Br)o4)nn23)c(Cl)c1,2,6,2,4,3,-6
NC(=O)C(=CNc1nc(-c2ccc(Cl)c(Cl)c2)cs1)C(N)=O,0,0,.,-6,-1,.
Cc1cc(OCC(=O)Nc2nccs2)c2c(C)cc(=O)oc2c1,.,-2,.,.,.,.
Cc1ccc(-c2nc3cnccn3c2Nc2ccc3c(c2)OCO3)o1,1,-7,3,-4,2,9
COc1ccc(-c2nc(NC(=O)C3CC(=O)N(c4ccc5c(c4)OCCO5)C3)sc2C)cc1 (stereo not given),53*,6,11*,45*,.,-6
CN(C)c1ccc(C(=O)c2ccc(N(C)C)c(N)c2)cc1N,10,4,23*,-2,5,-4
O=C(COc1ccc([N+](=O)[O-])cc1)NCc1cccnc1,10,-2,2,1,-3,-25
COC(=O)CSc1nc(-c2ccc(F)cc2)cc(C(F)(F)F)n1,4,0,4,1,-3,10
COc1cc2c(cc1OC)C(c1cccs1)N(C(=O)c1ccncc1)CC2 (stereo not given),-1,3,23*,-2,32,-10
CN1C(=CC=C2C=C(I)C(=O)C(I)=C2)C(C)(C)c2ccccc21,33*,-7,.,-1,12,.
CC(=O)N1CCc2c(sc(NC(=O)Cc3ccc(F)cc3)c2C#N)C1,.,-2,.,.,.,.
CC1=C/C(=N\OS(=O)(=O)c2ccccc2)C(C(C)C)=CC1=O,78*,-4,3,86*,-2,96*
Fc1ccc(NC(=S)NCCc2ccccc2)c(F)c1F,54*,-2,2,42*,-1,-2
CCOC(=O)c1ccc(CNC(=O)C2CCC(=O)N(CCc3ccccc3)C2)o1 (stereo not given),.,5,.,.,.,.
Cc1nnn(-c2nonc2N)c1C(=O)N/N=C/c1cccc2ccccc12,3,5,4,-4,2,-4
